# From ChEMBL document CHEMBL5724801, “EUbOPEN Chemogenomics Library - Multiplex” (2024)
# Where “and” joins values, the source holds several entries; their conditions need not be identical. Equal values may be shown once.
# How the values were obtained:
# Assay type in all cases: toxicity, cell-based
# [1] = system: Fibroblast; experiment: Multiplex assay against human fibroblast
# Outline: (§1)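 On a CQ1 microscope at 37°C and 5% CO2, live cells were imaged after compound addition. They had been stained at seeding with Hoechst33342, BioTracker Green Microtubule Cytoskeleton Dye, MitoTracker Red and Annexin V Alexa Fluor 680. CellPathfinder machine-learning gating assigned cells to Hoechst high-intensity objects or normal cells, normal cells to healthy, pyknosed or fragmented nuclei, and pyknosed cells to mitotic or apoptotic. Tubulin, mitochondrial-mass and membrane-permeability phenotypes are per cents of healthy-nucleus cells.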
# [2] = system: HEK-293T; experiment: Multiplex assay against HEK293T; conditions: human; outline: as §1
# [3] = system: U2OS; experiment: Multiplex assay against U2OS; conditions: human; outline: as §1
# [4] = 12 h, 1 µM, compound concentration 1 uM
# [5] = 12 h, 10 µM, compound concentration 10 uM
# [6] = 24 h, 1 µM, compound concentration 1 uM
# [7] = 24 h, 10 µM, compound concentration 10 uM
# [8] = 48 h, 1 µM, compound concentration 1 uM
# [9] = 48 h, 10 µM, compound concentration 10 uM
structure (smiles),measurement,setting,value
O=C(CCCc1ccccc1)Nc1nc2ccccc2c(=O)s1,Population Apoptotic (%),[1]; [4],58% and 34%
same,Population Fragmented Nuclei (%),[1]; [4],9% and 19%
same,Population Healthy Nuclei (%),[1]; [4],66% and 49%
same,Population Hoechst High Intensity Objects (%),[1]; [4],2% and 3%
same,Population Membrane Permeable-Phenotype (%),[1]; [4],0% and 9%
same,Population Mitochondria Different-Phenotype (%),[1]; [4],4% and 7%
same,Population Mitotic Cells (%),[1]; [4],41% and 65%
same,Population Normal (%),[1]; [4],97% and 96%
same,Population Pyknosed Nuclei (%),[1]; [4],23% and 31%
same,Population Tubulin-Different-Phenotype (%),[1]; [4],34% and 35%
same,Total Cell Count,[1]; [4],127 and 135
same,Population Apoptotic (%),[1]; [5],51% and 31%
same,Population Fragmented Nuclei (%),[1]; [5],21% and 26%
same,Population Healthy Nuclei (%),[1]; [5],58% and 38%
same,Population Hoechst High Intensity Objects (%),[1]; [5],2% and 12%
same,Population Mitotic Cells (%),[1]; [5],48% and 68%
same,Population Normal (%),[1]; [5],97% and 87%
same,Population Pyknosed Nuclei (%),[1]; [5],20% and 35%
same,Population Tubulin-Different-Phenotype (%),[1]; [5],28% and 48%
same,Total Cell Count,[1]; [5],147 and 133
same,Population Apoptotic (%),[1]; [6],50% and 42%
same,Population Fragmented Nuclei (%),[1]; [6],13% and 21%
same,Population Healthy Nuclei (%),[1]; [6],68% and 51%
same,Population Hoechst High Intensity Objects (%),[1]; [6],2% and 5%
same,Population Membrane Permeable-Phenotype (%),[1]; [6],0% and 4%
same,Population Mitochondria Different-Phenotype (%),[1]; [6],5% and 4%
same,Population Mitotic Cells (%),[1]; [6],50% and 57%
same,Population Normal (%),[1]; [6],97% and 94%
same,Population Pyknosed Nuclei (%),[1]; [6],18% and 26%
same,Population Tubulin-Different-Phenotype (%),[1]; [6],20% and 35%
same,Total Cell Count,[1]; [6],147 and 131
same,Population Apoptotic (%),[1]; [7],46% and 53%
same,Population Fragmented Nuclei (%),[1]; [7],19% and 34%
same,Population Healthy Nuclei (%),[1]; [7],60% and 39%
same,Population Hoechst High Intensity Objects (%),[1]; [7],5%
same,Population Membrane Permeable-Phenotype (%),[1]; [7],0% and 18%
same,Population Mitotic Cells (%),[1]; [7],53% and 46%
same,Population Normal (%),[1]; [7],94%
same,Population Pyknosed Nuclei (%),[1]; [7],20% and 25%
same,Total Cell Count,[1]; [7],135 and 134
same,Population Apoptotic (%),[1]; [8],59% and 42%
same,Population Fragmented Nuclei (%),[1]; [8],13% and 26%
same,Population Healthy Nuclei (%),[1]; [8],66% and 58%
same,Population Hoechst High Intensity Objects (%),[1]; [8],5% and 2%
same,Population Membrane Permeable-Phenotype (%),[1]; [8],1% and 4%
same,Population Mitochondria Different-Phenotype (%),[1]; [8],1% and 6%
same,Population Mitotic Cells (%),[1]; [8],40% and 57%
same,Population Normal (%),[1]; [8],94% and 97%
same,Population Pyknosed Nuclei (%),[1]; [8],19% and 15%
same,Population Tubulin-Different-Phenotype (%),[1]; [8],32% and 50%
same,Total Cell Count,[1]; [8],146 and 127
same,Population Apoptotic (%),[1]; [9],58% and 77%
same,Population Fragmented Nuclei (%),[1]; [9],19% and 40%
same,Population Healthy Nuclei (%),[1]; [9],58% and 43%
same,Population Hoechst High Intensity Objects (%),[1]; [9],2% and 5%
same,Population Membrane Permeable-Phenotype (%),[1]; [9],1% and 10%
same,Population Mitotic Cells (%),[1]; [9],41% and 22%
same,Population Normal (%),[1]; [9],97% and 94%
same,Population Pyknosed Nuclei (%),[1]; [9],22% and 16%
same,Population Tubulin-Different-Phenotype (%),[1]; [9],26% and 73%
same,Total Cell Count,[1]; [9],143 and 119
same,Population Apoptotic (%),[2]; [4],30% and 43%
same,Population Fragmented Nuclei (%),[2]; [4],4% and 7%
same,Population Healthy Nuclei (%),[2]; [4],83% and 74%
same,Population Hoechst High Intensity Objects (%),[2]; [4],6% and 13%
same,Population Membrane Permeable-Phenotype (%),[2]; [4],0%
same,Population Mitochondria Different-Phenotype (%),[2]; [4],37% and 63%
same,Population Mitotic Cells (%),[2]; [4],70% and 56%
same,Population Normal (%),[2]; [4],93% and 86%
same,Population Pyknosed Nuclei (%),[2]; [4],11% and 17%
same,Population Tubulin-Different-Phenotype (%),[2]; [4],32% and 36%
same,Total Cell Count,[2]; [4],372 and 267
same,Population Apoptotic (%),[2]; [5],30% and 44%
same,Population Fragmented Nuclei (%),[2]; [5],10% and 7%
same,Population Healthy Nuclei (%),[2]; [5],80% and 74%
same,Population Hoechst High Intensity Objects (%),[2]; [5],9% and 27%
same,Population Membrane Permeable-Phenotype (%),[2]; [5],0%
same,Population Mitochondria Different-Phenotype (%),[2]; [5],47% and 68%
same,Population Mitotic Cells (%),[2]; [5],69% and 55%
same,Population Normal (%),[2]; [5],90% and 72%
same,Population Pyknosed Nuclei (%),[2]; [5],9% and 17%
same,Population Tubulin-Different-Phenotype (%),[2]; [5],27% and 26%
same,Total Cell Count,[2]; [5],555 and 371
same,Population Apoptotic (%),[2]; [6],20% and 45%
same,Population Fragmented Nuclei (%),[2]; [6],8% and 9%
same,Population Healthy Nuclei (%),[2]; [6],81% and 78%
same,Population Hoechst High Intensity Objects (%),[2]; [6],5% and 8%
same,Population Membrane Permeable-Phenotype (%),[2]; [6],1% and 0%
same,Population Mitochondria Different-Phenotype (%),[2]; [6],21% and 38%
same,Population Mitotic Cells (%),[2]; [6],79% and 54%
same,Population Normal (%),[2]; [6],94% and 91%
same,Population Pyknosed Nuclei (%),[2]; [6],10% and 12%
same,Population Tubulin-Different-Phenotype (%),[2]; [6],15% and 13%
same,Total Cell Count,[2]; [6],538 and 370
same,Population Apoptotic (%),[2]; [7],33% and 52%
same,Population Fragmented Nuclei (%),[2]; [7],10% and 8%
same,Population Healthy Nuclei (%),[2]; [7],80%
same,Population Membrane Permeable-Phenotype (%),[2]; [7],0%
same,Population Mitochondria Different-Phenotype (%),[2]; [7],38% and 47%
same,Population Mitotic Cells (%),[2]; [7],66% and 47%
same,Population Normal (%),[2]; [7],93% and 75%
same,Population Pyknosed Nuclei (%),[2]; [7],9% and 11%
same,Population Tubulin-Different-Phenotype (%),[2]; [7],29% and 20%
same,Total Cell Count,[2]; [7],661 and 444
same,Population Apoptotic (%),[2]; [8],20% and 38%
same,Population Fragmented Nuclei (%),[2]; [8],11% and 10%
same,Population Healthy Nuclei (%),[2]; [8],82% and 80%
same,Population Hoechst High Intensity Objects (%),[2]; [8],2% and 4%
same,Population Membrane Permeable-Phenotype (%),[2]; [8],1% and 0%
same,Population Mitochondria Different-Phenotype (%),[2]; [8],15% and 28%
same,Population Mitotic Cells (%),[2]; [8],79% and 61%
same,Population Normal (%),[2]; [8],97% and 95%
same,Population Pyknosed Nuclei (%),[2]; [8],6% and 8%
same,Population Tubulin-Different-Phenotype (%),[2]; [8],11% and 13%
same,Total Cell Count,[2]; [8],820 and 534
same,Population Fragmented Nuclei (%),[2]; [9],14% and 13%
same,Population Healthy Nuclei (%),[2]; [9],79% and 77%
same,Population Hoechst High Intensity Objects (%),[2]; [9],4% and 11%
same,Population Membrane Permeable-Phenotype (%),[2]; [9],0% and 1%
same,Population Mitochondria Different-Phenotype (%),[2]; [9],21% and 30%
same,Population Mitotic Cells (%),[2]; [9],77% and 31%
same,Population Normal (%),[2]; [9],95% and 88%
same,Population Pyknosed Nuclei (%),[2]; [9],6% and 9%
same,Population Tubulin-Different-Phenotype (%),[2]; [9],16%
same,Total Cell Count,[2]; [9],984 and 567
same,Population Apoptotic (%),[3]; [4],92% and 55%
same,Population Fragmented Nuclei (%),[3]; [4],26% and 17%
same,Population Healthy Nuclei (%),[3]; [4],64% and 74%
same,Population Hoechst High Intensity Objects (%),[3]; [4],2% and 0%
same,Population Membrane Permeable-Phenotype (%),[3]; [4],4% and 7%
same,Population Mitochondria Different-Phenotype (%),[3]; [4],2% and 3%
same,Population Normal (%),[3]; [4],97% and 100%
same,Population Pyknosed Nuclei (%),[3]; [4],9% and 7%
same,Population Tubulin-Different-Phenotype (%),[3]; [4],1% and 2%
same,Total Cell Count,[3]; [4],274 and 113
same,Population Apoptotic (%),[3]; [5],72% and 100%
same,Population Fragmented Nuclei (%),[3]; [5],31% and 20%
same,Population Healthy Nuclei (%),[3]; [5],58% and 67%
same,Population Hoechst High Intensity Objects (%),[3]; [5],2% and 4%
same,Population Membrane Permeable-Phenotype (%),[3]; [5],2% and 7%
same,Population Mitochondria Different-Phenotype (%),[3]; [5],0% and 6%
same,Population Normal (%),[3]; [5],97% and 95%
same,Population Pyknosed Nuclei (%),[3]; [5],9% and 11%
same,Population Tubulin-Different-Phenotype (%),[3]; [5],1% and 6%
same,Total Cell Count,[3]; [5],270 and 101
same,Population Apoptotic (%),[3]; [6],79% and 84%
same,Population Fragmented Nuclei (%),[3]; [6],22% and 17%
same,Population Healthy Nuclei (%),[3]; [6],68% and 73%
same,Population Hoechst High Intensity Objects (%),[3]; [6],1% and 0%
same,Population Membrane Permeable-Phenotype (%),[3]; [6],4% and 8%
same,Population Mitochondria Different-Phenotype (%),[3]; [6],2%
same,Population Mitotic Cells (%),[3]; [6],20% and 15%
same,Population Normal (%),[3]; [6],98% and 100%
same,Population Pyknosed Nuclei (%),[3]; [6],9%
same,Population Tubulin-Different-Phenotype (%),[3]; [6],2% and 3%
same,Total Cell Count,[3]; [6],325 and 141
same,Population Apoptotic (%),[3]; [7],86% and 100%
same,Population Fragmented Nuclei (%),[3]; [7],25% and 19%
same,Population Healthy Nuclei (%),[3]; [7],65% and 71%
same,Population Hoechst High Intensity Objects (%),[3]; [7],2% and 1%
same,Population Membrane Permeable-Phenotype (%),[3]; [7],5% and 8%
same,Population Mitochondria Different-Phenotype (%),[3]; [7],1% and 2%
same,Population Mitotic Cells (%),[3]; [7],13% and 0%
same,Population Normal (%),[3]; [7],97% and 98%
same,Population Pyknosed Nuclei (%),[3]; [7],9%
same,Population Tubulin-Different-Phenotype (%),[3]; [7],4% and 3%
same,Total Cell Count,[3]; [7],319 and 124
same,Population Apoptotic (%),[3]; [8],91% and 87%
same,Population Fragmented Nuclei (%),[3]; [8],13% and 19%
same,Population Healthy Nuclei (%),[3]; [8],76% and 71%
same,Population Hoechst High Intensity Objects (%),[3]; [8],7% and 5%
same,Population Membrane Permeable-Phenotype (%),[3]; [8],3%
same,Population Mitochondria Different-Phenotype (%),[3]; [8],2% and 3%
same,Population Mitotic Cells (%),[3]; [8],8% and 12%
same,Population Normal (%),[3]; [8],92% and 94%
same,Population Pyknosed Nuclei (%),[3]; [8],9% and 8%
same,Population Tubulin-Different-Phenotype (%),[3]; [8],1% and 6%
same,Total Cell Count,[3]; [8],394 and 192
same,Population Apoptotic (%),[3]; [9],91% and 95%
same,Population Fragmented Nuclei (%),[3]; [9],20% and 15%
same,Population Healthy Nuclei (%),[3]; [9],70% and 72%
same,Population Hoechst High Intensity Objects (%),[3]; [9],2% and 0%
same,Population Membrane Permeable-Phenotype (%),[3]; [9],5% and 9%
same,Population Mitochondria Different-Phenotype (%),[3]; [9],0% and 3%
same,Population Mitotic Cells (%),[3]; [9],8% and 4%
same,Population Normal (%),[3]; [9],97% and 99%
same,Population Pyknosed Nuclei (%),[3]; [9],8% and 12%
same,Population Tubulin-Different-Phenotype (%),[3]; [9],3% and 5%
same,Total Cell Count,[3]; [9],427 and 175
